Test results published in ChEMBL document CHEMBL3272328, “Novel analogs of tricyclic psychopharmacological agents” (J Med Chem, 1976).
Active and inactive are the calls of the source. The rule behind the calls is not given here.

Tests used:
Mus musculus [1] = assay: Antidepressant activity in pargyline-pretreated mouse assessed as potentiation of serotonin-induced tremor, head movements, abducted limbs and irritability at 50 mg/kg, po treated 4 hrs prior to serotonin-challenge; assay type: functional, organism-based; parameters: dose 50 mg/kg
In short: (§1)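 Mice received pargyline 40 mg/kg po, then the test drug po. They were challenged with 5-hydroxytryptophan 100 mg/kg ip either 1 or 4 hr later. Central responses were rated on the 1–3 scale (slight, moderate, marked). Three mice per dose.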

Mus musculus [2] = assay: Antidepressant activity in pargyline-pretreated mouse assessed as potentiation of serotonin-induced tremor, head movements, abducted limbs and irritability at 100 mg/kg, po treated 1 hr prior to serotonin-challenge; assay type: functional, organism-based; parameters: dose 100 mg/kg; in short: as §1
[3] = Toxicity in ip dosed mouse; assay type: organism-based; conditions: in vivo
Mus musculus [4] = assay: Antidepressant activity in pargyline-pretreated mouse assessed as potentiation of DL-DOPA-induced jumping, fighting and squeaking at 25 mg/kg, po treated 4 hrs prior to DL-DOPA-challenge; assay type: functional, organism-based; parameters: dose 25 mg/kg
In short: (§2)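 Mice were pretreated with pargyline 40 mg/kg po, given the test drug po 4 hr before the challenge, then challenged with DL-Dopa 200 mg/kg. The motor response (motor activity, jumping, fighting, squeaking/irritability) was graded slight (1), moderate (2) or marked (3). Four mice per dose.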

Mus musculus [5] = assay: Antidepressant activity in pargyline-pretreated mouse assessed as potentiation of serotonin-induced tremor, head movements, abducted limbs and irritability at 25 mg/kg, po treated 4 hrs prior to serotonin-challenge; assay type: functional, organism-based; parameters: dose 25 mg/kg; in short: as §1
Mus musculus [6] = assay: Antipsychotic activity in mouse assessed as change in methamphetamine-induced hyperactivity at 50 mg/kg, po relative to control; assay type: functional
In short: (§3)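 Mice were premedicated po with the test compound, then given methamphetamine 3 mg/kg sc. Motor activity was counted in photocell chambers, three mice per chamber and nine per dose. Counts are mean ± SE, expressed as % change from methamphetamine-only controls. Analysis was ANOVA followed by t test or Mann-Whitney U, with p < 0.05.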

[7] = Toxicity in po dosed mouse; assay type: organism-based; conditions: in vivo
Mus musculus [8] = assay: Antipsychotic activity in mouse assessed as change in methamphetamine-induced hyperactivity at 5 mg/kg, po relative to control; assay type: functional, organism-based; parameters: dose 5 mg/kg; in short: as §3
Mus musculus [9] = assay: Antidepressant activity in pargyline-pretreated mouse assessed as potentiation of DL-DOPA-induced jumping, fighting and squeaking at 100 mg/kg, po treated 4 hrs prior to DL-DOPA-challenge; assay type: functional, organism-based; parameters: dose 100 mg/kg; in short: as §2
Mus musculus [10] = assay: Antidepressant activity in pargyline-pretreated mouse assessed as potentiation of serotonin-induced tremor, head movements, abducted limbs and irritability at 50 mg/kg, po treated 1 hr prior to serotonin-challenge; assay type: functional, organism-based; parameters: dose 50 mg/kg; in short: as §1
Mus musculus [11] = assay: Antidepressant activity in pargyline-pretreated mouse assessed as potentiation of serotonin-induced tremor, head movements, abducted limbs and irritability at 100 mg/kg, po treated 4 hrs prior to serotonin-challenge; assay type: functional, organism-based; parameters: dose 100 mg/kg; in short: as §1
Mus musculus [12] = assay: Antidepressant activity in pargyline-pretreated mouse assessed as potentiation of serotonin-induced tremor, head movements, abducted limbs and irritability at 25 mg/kg, po treated 1 hr prior to serotonin-challenge; assay type: functional, organism-based; parameters: dose 25 mg/kg; in short: as §1
Mus musculus [13] = assay: Antipsychotic activity in po dosed mouse assessed as change in methamphetamine-induced hyperactivity; assay type: functional
In short: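 Mice were given test compound orally […] with a 4-hr pretreatment, then methamphetamine 3 mg/kg sc. Three mice were placed per photocell motor-activity chamber, with nine mice per dose. Photocell counts (mean ± SE) were compared with methamphetamine-treated controls and expressed as % change. Significance (p < 0.05) was tested by analysis of variance, then t test or Mann-Whitney U test.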

Mus musculus [14] = assay: Antipsychotic activity in mouse assessed as change in methamphetamine-induced hyperactivity at 20 mg/kg, po relative to control; assay type: functional; in short: as §3
Mus musculus [15] = assay: Antidepressant activity in pargyline-pretreated mouse assessed as potentiation of DL-DOPA-induced jumping, fighting and squeaking at 10 mg/kg, po treated 4 hrs prior to DL-DOPA-challenge; assay type: functional, organism-based; parameters: dose 10 mg/kg; in short: as §2
Mus musculus [16] = assay: Antidepressant activity in pargyline-pretreated mouse assessed as potentiation of DL-DOPA-induced jumping, fighting and squeaking at 5 mg/kg, po treated 4 hrs prior to DL-DOPA-challenge; assay type: functional, organism-based; parameters: dose 5 mg/kg; in short: as §2
Mus musculus [17] = assay: Antipsychotic activity in mouse assessed as change in methamphetamine-induced hyperactivity at 10 mg/kg, po relative to control; assay type: functional; in short: as §3
Mus musculus [18] = assay: Antidepressant activity in pargyline-pretreated mouse assessed as potentiation of DL-DOPA-induced jumping, fighting and squeaking at 20 mg/kg, po treated 4 hrs prior to DL-DOPA-challenge; assay type: functional, organism-based; parameters: dose 20 mg/kg; in short: as §2

| SMILES | Activity (Mus musculus [1]) | Activity (Mus musculus [2]) | LD50 [3] | Activity (Mus musculus [4]) | Activity (Mus musculus [5]) | Activity (Mus musculus [6]) | LD50 [7] | Activity (Mus musculus [8]) | Activity (Mus musculus [9]) | Activity (Mus musculus [10]) | Activity (Mus musculus [11]) | Activity (Mus musculus [12]) | ED50 (Mus musculus [13]) | Activity (Mus musculus [14]) | Activity (Mus musculus [15]) | Activity (Mus musculus [16]) | Activity (Mus musculus [17]) | Activity (Mus musculus [18]) |
| --- | --- | --- | --- | --- | --- | --- | --- | --- | --- | --- | --- | --- | --- | --- | --- | --- | --- | --- |
| CN1C2CCC1CC(=C1c3ccccc3CCc3ccccc31)C2 | inactive | Active | 30 mg/kg | inactive | inactive | 14% | 100 mg/kg | inactive | Active | inactive | inactive | inactive |  |  |  |  |  |  |
| CN1CC2C(C1)C21c2ccccc2CCc2ccc(Cl)cc21 (stereo not given) | Active | Active |  | Active | Active | 29% |  | inactive | Active | inactive | Active | inactive |  |  |  |  |  |  |
| CN(C)CCCN1c2ccccc2CCc2ccc(Cl)cc21 [CLOMIPRAMINE] | Active | Active |  |  | Active |  |  |  |  | Active | Active | Active | 5 mg/kg |  |  |  |  |  |
| CN(C)CCCN1c2ccccc2CCc2ccccc21 [IMIPRAMINE] |  |  |  | Active |  |  |  | inactive | Active |  |  |  |  | 32% | Active | inactive | 19% |  |
| CN1C2CCC1CC(C1(O)c3ccccc3CCc3ccccc31)C2 (stereo not given) |  |  |  | Active |  | 11% |  | inactive | Active |  |  |  |  |  |  |  |  |  |
| CN(C)C1C=C(C2c3ccccc3C=Cc3ccccc32)CCC1 (stereo not given) | Active | Active |  | Active | inactive | 23% |  | inactive | Active | Active | Active | inactive |  |  | Active | inactive |  | Active |
| CN(C)C1CCCCC(=C2c3ccccc3CCc3ccccc32)C1 (stereo not given) |  | inactive |  | Active |  | 11% |  | inactive | Active | inactive |  | inactive |  |  |  |  |  |  |
